For 1 compound, IC50, inhibition and Activity results are on record in ChEMBL document CHEMBL4130443, “Targeting breast cancer stem cells by novel HDAC3-selective inhibitors” (Eur J Med Chem, 2017).

In test [1] the test system is MDA-MB-231. The experiment in a line: Inhibition of colony formation of human MDA-MB-231 cells incubated for 48 hrs by crystal violet staining based assay. The conditions noted are these: MDA-MB-231, 48 h.
The target in the next test is Histone deacetylase 1 (Homo sapiens, UniProt Q13547). As to the kind of experiment: Inhibition of human HDAC1 using p53 (379 to 382 residues) derived fluorogenic peptide RHKKAc.
Test [2] deals with Histone deacetylase 3/Nuclear receptor corepressor 2 (HDAC3/NCoR2) (Homo sapiens) (UniProt O15379+Q9Y618). The experiment in a line: Inhibition of human HDAC3/NCOR2 at 1 uM using p53 (379 to 382 residues) derived fluorogenic peptide RHKKAc. It counts as protein-complex assay. The gist of the method:
(§1)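 Isoform profiling run by a commercial vendor with compounds at 1 µM. Values are percent inhibition, each the average of two determinations.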

Test [3] deals with MDA-MB-231. As to the kind of experiment: Inhibition of tumorogenicity of human MDA-MB-231 cells xenografted in NOD/SCID mouse injected with cells pretreated with 5 uM compound for 48 hrs assessed as reduction in tumor incidence at 100 mg/kg, po dosed via gavage once daily starting on day 2 post injection and continuing through day 12. It counts as functional, organism-based. In outline: (§2)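 Cells pretreated 48 h with 5 µM compound or DMSO, trypsinized and injected at 50,000 cells/0.1 ml in 50% Matrigel into the left 4th inguinal mammary fat pad of female NOD/SCID mice (N = 10 per group). Dosed 100 mg/kg by oral gavage once daily in 0.5% methylcellulose/0.1% Tween 80 in water. Caliper volume = (width² x length) x 0.52. Incidence by log-rank test, volume at day 27 by t-test.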

The target of test [4] is T1, Histone deacetylase 2 (Homo sapiens, UniProt Q92769). The experiment in a line: Inhibition of human HDAC2 using p53 (379 to 382 residues) derived fluorogenic peptide RHKKAc.
For test [5], the target named is Histone deacetylase 3 (Homo sapiens) (UniProt O15379). As to the kind of experiment: Inhibition of HDAC3 in human MDA-MB-231 cells assessed as reduction in Akt phosphorylation at 0.5 to 5 uM by immunoblotting. It counts as cell-based. The gist of the method: (§3)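 Monolayer cells treated in 5% FBS at graded concentrations. Lysed in SDS/EDTA/Tris pH 8.1 buffer, equal protein immunoblotted with primary antibodies 1:1000 overnight at 4°C. Detected by ECL for phospho-Akt, β-catenin and histone H3 pan/H3K9 acetylation.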

The target in test [6] is Histone deacetylase 5 (Homo sapiens) (UniProt Q9UQL6). As to the kind of experiment: Inhibition of human HDAC5 at 1 uM using Boc-Lys(trifluoroacetyl)-AMC substrate. The gist of the method:
as §1

For test [7], the system named is MDA-MB-231. The experiment in a line: Inhibition of mammosphere formation of human MDA-MB-231 cells incubated for 7 days. As to conditions: MDA-MB-231, 168 h.
In test [8] the target is Histone deacetylase 3 (Homo sapiens) (UniProt O15379). As to the kind of experiment: Inhibition of HDAC3 in human MDA-MB-231 cells assessed as reduction in beta-catenin expression at 0.5 to 5 uM by immunoblotting. Type of test: cell-based. The gist of the method: as §3
For orientation: Immunoblotting shows a protein as a band on a membrane.

In test [9] the test system is MDA-MB-231. As to the kind of experiment: Inhibition of cancer stem cell subpopulation of human MDA-MB-231 cells assessed as CD44+/CD24low subpopulation level at 0.1 to 5 uM by flow cytometry. Type of test: functional, cell-based. The gist of the method:
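Cells exposed to DMSO or compound at graded concentrations, then harvested and washed in stain buffer. Stained with FITC- or phycoerythrin-conjugated anti-CD44 and anti-CD24 for 30 min on ice in the dark, resuspended in PBS, and CD44+/CD24low fraction read by flow cytometry.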
In general terms: Flow cytometry measures light scatter and fluorescence of single cells or particles in a stream.

For test [10], the target named is T1, Histone deacetylase 2. The experiment in a line: Inhibition of human HDAC2 at 1 uM using p53 (379 to 382 residues) derived fluorogenic peptide RHKKAc. In outline:
as §1

Test [11] has as its target Histone deacetylase 3 (Homo sapiens) (UniProt O15379). As to the kind of experiment: Inhibition of HDAC3 in human MDA-MB-231 cells assessed as increase in histone H3 acetylation at 0.5 to 5 uM by immunoblotting. It counts as cell-based. The gist of the method: as §3
In test [12] the test system is MDA-MB-231. The experiment in a line: Induction of tumor growth dela of human MDA-MB-231 cells xenografted in NOD/SCID mouse injected with cells pretreated with 5 uM compound for 48 hrs assessed as reduction in tumor volume at 100 mg/kg, po dosed via gavage once daily starting on day 2 post injection and continuing through day 26. Type of test: functional, organism-based. In outline:
as §2

For test [13], the target named is T2, Histone deacetylase 8 (Homo sapiens) (UniProt Q9BY41).
T2 sequence (whole entry): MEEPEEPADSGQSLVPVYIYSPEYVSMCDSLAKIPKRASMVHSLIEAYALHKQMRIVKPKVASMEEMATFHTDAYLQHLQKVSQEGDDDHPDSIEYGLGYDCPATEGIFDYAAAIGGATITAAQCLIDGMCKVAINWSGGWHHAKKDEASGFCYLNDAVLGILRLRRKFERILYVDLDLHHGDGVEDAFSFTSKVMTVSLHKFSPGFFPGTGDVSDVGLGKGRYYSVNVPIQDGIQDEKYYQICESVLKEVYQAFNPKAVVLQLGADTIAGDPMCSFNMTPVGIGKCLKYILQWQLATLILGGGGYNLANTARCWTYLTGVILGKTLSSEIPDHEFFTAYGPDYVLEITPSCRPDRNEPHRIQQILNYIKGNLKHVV
The experiment in a line: Inhibition of human HDAC8 at 1 uM using p53 (379 to 382 residues) derived fluorogenic peptide RHKAcKAc. In outline:
as §1

The target of test [14] is Histone deacetylase 3/Nuclear receptor corepressor 2 (HDAC3/NCoR2) (Homo sapiens, UniProt O15379). As to the kind of experiment: Inhibition of human HDAC3/NCOR2 using p53 (379 to 382 residues) derived fluorogenic peptide RHKKAc. Type of test: protein-complex assay.

The source made the active and inactive calls. The calls are words filed in the database; no cut-off is given here. Bounds are passed on as bounds.

Histone deacetylase 3 (Homo sapiens), sequence (O15379 whole entry): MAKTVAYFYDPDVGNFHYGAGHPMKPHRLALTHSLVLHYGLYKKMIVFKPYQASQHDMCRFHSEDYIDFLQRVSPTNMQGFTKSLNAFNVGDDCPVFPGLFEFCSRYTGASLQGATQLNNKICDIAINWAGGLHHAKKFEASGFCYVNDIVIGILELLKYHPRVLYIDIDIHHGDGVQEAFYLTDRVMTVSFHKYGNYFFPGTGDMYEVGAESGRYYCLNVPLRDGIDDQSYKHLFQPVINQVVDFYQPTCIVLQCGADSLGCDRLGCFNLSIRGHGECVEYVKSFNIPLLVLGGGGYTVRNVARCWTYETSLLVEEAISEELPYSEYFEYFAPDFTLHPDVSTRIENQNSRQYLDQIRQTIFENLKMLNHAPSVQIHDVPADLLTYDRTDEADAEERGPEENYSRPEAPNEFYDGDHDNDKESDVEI
T1 sequence (Q92769 whole entry, the tested form may be a part): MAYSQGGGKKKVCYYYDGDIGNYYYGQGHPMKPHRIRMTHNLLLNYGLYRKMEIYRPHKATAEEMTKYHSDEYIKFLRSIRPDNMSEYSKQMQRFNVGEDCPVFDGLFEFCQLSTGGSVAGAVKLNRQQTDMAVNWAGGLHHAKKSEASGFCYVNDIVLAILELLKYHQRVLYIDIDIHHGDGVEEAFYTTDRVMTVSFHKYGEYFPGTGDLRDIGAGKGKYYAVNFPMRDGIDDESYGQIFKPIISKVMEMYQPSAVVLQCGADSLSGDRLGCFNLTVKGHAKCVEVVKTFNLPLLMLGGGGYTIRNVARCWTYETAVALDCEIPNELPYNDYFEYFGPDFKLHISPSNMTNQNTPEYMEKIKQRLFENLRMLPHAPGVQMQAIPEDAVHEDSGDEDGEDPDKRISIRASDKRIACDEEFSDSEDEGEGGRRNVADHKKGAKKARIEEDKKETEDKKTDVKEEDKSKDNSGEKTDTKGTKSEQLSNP
Histone deacetylase 5 (Homo sapiens), sequence (Q9UQL6 whole entry): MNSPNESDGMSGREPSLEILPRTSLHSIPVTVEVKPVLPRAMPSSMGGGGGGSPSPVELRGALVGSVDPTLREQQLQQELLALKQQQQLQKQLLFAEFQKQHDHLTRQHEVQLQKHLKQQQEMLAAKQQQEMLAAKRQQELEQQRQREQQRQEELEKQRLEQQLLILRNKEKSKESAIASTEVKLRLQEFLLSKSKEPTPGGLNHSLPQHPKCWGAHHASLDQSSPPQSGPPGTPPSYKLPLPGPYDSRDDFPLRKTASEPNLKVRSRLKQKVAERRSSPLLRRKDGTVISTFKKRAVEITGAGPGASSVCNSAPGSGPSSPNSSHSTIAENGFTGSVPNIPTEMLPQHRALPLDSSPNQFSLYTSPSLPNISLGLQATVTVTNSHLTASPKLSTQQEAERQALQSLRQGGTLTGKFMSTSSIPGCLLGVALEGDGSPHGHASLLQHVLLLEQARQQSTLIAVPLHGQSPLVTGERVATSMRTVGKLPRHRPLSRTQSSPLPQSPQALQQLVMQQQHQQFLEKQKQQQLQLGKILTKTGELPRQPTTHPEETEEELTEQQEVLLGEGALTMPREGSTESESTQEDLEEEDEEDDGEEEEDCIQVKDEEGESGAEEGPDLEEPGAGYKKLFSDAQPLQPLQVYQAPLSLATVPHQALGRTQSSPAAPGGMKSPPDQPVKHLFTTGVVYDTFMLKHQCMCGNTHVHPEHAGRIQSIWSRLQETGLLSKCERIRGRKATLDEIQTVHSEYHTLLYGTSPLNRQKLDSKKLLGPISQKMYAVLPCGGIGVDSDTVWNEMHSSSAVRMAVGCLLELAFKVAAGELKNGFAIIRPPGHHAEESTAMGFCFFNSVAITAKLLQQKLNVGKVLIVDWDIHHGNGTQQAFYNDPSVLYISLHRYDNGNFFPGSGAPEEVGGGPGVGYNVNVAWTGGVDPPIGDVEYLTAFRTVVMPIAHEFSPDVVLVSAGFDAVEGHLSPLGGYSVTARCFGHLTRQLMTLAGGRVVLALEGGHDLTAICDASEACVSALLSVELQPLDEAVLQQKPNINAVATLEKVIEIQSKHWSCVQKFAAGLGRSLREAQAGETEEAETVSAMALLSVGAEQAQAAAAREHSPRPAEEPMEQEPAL
Histone deacetylase 3/Nuclear receptor corepressor 2 (HDAC3/NCoR2), sequence (O15379 whole entry, the tested form may be a part): as the sequence (O15379 whole entry) above
Histone deacetylase 3/Nuclear receptor corepressor 2 (HDAC3/NCoR2), sequence (Q9Y618 whole entry, further chain, the tested form may be a part): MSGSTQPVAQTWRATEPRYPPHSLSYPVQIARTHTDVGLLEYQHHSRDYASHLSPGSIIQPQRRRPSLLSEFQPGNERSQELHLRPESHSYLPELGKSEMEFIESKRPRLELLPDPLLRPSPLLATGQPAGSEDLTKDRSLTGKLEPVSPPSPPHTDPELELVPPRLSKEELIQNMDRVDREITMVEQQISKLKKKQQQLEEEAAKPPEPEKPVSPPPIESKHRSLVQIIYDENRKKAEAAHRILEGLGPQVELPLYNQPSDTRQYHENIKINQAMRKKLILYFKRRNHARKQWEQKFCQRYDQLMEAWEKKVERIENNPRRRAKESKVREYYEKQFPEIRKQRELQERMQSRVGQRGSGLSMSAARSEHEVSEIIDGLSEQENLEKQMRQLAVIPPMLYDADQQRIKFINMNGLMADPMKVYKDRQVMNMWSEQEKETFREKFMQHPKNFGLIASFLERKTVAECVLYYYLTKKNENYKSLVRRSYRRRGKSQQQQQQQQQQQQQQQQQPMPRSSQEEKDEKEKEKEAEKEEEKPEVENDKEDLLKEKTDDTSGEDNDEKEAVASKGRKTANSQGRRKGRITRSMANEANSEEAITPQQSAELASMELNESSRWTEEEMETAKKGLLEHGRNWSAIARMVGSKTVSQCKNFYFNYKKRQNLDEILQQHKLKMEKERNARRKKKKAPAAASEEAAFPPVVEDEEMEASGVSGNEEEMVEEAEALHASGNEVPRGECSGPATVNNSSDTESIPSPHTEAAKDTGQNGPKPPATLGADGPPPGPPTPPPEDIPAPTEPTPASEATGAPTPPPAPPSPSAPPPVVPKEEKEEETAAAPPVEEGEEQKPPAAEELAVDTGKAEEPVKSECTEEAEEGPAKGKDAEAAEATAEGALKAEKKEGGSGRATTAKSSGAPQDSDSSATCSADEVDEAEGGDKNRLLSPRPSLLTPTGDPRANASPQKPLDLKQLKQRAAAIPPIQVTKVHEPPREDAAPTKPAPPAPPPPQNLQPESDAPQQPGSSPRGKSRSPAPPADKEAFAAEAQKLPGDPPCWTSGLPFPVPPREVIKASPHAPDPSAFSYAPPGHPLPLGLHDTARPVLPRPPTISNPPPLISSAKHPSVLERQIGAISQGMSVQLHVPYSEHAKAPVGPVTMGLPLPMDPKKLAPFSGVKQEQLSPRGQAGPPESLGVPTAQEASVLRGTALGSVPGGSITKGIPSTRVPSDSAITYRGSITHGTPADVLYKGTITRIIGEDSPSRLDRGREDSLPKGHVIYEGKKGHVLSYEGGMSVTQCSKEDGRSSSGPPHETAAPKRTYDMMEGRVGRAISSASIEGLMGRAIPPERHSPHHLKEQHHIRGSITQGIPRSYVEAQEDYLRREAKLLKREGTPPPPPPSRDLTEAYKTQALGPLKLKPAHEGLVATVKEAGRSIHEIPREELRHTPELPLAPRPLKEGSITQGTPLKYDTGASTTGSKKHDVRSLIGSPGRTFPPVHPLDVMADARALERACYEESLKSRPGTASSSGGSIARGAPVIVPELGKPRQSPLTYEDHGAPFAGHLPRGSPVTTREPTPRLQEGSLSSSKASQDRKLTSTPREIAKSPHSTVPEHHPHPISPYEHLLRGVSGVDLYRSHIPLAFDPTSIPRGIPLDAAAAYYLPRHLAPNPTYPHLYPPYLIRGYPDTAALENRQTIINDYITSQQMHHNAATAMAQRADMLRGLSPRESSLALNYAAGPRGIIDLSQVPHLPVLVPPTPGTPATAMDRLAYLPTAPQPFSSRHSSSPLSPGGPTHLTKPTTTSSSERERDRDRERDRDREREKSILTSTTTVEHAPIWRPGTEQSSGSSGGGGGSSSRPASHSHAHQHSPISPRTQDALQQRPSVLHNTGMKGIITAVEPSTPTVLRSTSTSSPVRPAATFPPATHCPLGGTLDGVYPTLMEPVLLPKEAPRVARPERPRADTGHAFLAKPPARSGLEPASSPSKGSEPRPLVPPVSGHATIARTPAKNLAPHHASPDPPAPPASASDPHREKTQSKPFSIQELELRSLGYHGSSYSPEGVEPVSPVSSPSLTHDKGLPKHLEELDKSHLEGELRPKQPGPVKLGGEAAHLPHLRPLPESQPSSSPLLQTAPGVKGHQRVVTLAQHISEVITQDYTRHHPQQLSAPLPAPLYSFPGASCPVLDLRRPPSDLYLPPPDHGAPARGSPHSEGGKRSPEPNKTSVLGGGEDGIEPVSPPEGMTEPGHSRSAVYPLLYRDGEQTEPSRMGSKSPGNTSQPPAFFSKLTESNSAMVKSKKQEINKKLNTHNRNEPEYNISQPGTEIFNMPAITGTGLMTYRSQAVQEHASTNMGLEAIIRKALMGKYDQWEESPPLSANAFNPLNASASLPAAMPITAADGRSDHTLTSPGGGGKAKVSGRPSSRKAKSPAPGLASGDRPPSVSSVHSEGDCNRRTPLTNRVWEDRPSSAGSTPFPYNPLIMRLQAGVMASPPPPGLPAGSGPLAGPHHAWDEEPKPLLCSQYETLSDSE
Histone deacetylase 1, sequence (Q13547 whole entry, the tested form may be a part): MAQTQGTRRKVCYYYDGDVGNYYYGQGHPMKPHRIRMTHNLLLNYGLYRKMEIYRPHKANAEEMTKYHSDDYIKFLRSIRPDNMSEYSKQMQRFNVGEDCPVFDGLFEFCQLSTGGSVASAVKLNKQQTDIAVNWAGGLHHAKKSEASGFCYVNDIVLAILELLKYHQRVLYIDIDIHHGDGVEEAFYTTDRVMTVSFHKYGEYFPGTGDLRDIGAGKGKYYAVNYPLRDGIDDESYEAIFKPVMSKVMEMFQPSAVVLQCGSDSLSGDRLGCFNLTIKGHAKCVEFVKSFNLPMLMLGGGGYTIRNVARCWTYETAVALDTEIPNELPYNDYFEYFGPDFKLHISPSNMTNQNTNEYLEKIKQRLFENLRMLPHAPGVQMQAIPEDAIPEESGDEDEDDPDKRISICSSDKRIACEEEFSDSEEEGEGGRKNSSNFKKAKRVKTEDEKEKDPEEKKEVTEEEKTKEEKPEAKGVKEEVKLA

Turning to `CC(C)(C(=O)Nc1ccc(C(=O)Nc2ccc(F)cc2N)cc1)c1ccccc1`, the half-maximal inhibitory concentration (IC50) with MDA-MB-231 [1] is 500 to 1000 nM; at Histone deacetylase 1, > 10000 nM; against Histone deacetylase 2 [4] it was > 10000 nM; in the test with MDA-MB-231 [7], 500 to 1000 nM; in [14] it was 350 nM. Besides, the inhibition in test [2] was 87%; in [5] it was “Dose-dependent effect”; in test [6], 0%; in [8], “Dose-dependent effect”; with MDA-MB-231 [9], “Dose-dependent effect”; against Histone deacetylase 2 [10], 5%. For the same compound, the inhibition entry was “Dose-dependent effect” in [11] and 0% in [13]. In addition, in the test on MDA-MB-231 [3], the inhibition entry was “Active”. The result with MDA-MB-231 [12] was Active.

One may read the IC50 as the point on the concentration scale where inhibition reaches its midpoint. A higher IC50 goes with a need for much substance. What is called inhibition is the percentage by which the read-out fell short of the control.
